The values below come from ChEMBL document CHEMBL5104181, “Development of Hydrogen Sulfide-Releasing Carbonic Anhydrases IX- and XII-Selective Inhibitors with Enhanced Antihyperalgesic Action in a Rat Model of Arthritis” (J Med Chem, 2022).

Activity calls are given as the source filed them. The calls are words filed in the database; no cut-off is given here.

For one data set, the target named is Carbonic anhydrase 4 (Homo sapiens, UniProt P22748). In words: Inhibition of recombinant human CA4 pre-incubated for 15 mins by phenol red dye based stopped flow CO2 hydration assay.
Sequence of Carbonic anhydrase 4 (P22748 whole entry): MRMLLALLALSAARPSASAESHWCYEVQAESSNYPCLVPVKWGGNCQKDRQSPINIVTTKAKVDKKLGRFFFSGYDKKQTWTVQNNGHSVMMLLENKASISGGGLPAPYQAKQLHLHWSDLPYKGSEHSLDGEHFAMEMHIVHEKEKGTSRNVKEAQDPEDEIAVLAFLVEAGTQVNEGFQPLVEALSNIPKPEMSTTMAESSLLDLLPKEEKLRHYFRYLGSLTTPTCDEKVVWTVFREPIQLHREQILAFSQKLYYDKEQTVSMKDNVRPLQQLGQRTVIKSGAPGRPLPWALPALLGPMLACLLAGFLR
The subject of data set [1] is Liver. In words: Induction of H2S release in rat liver microsomes assessed as Cmax of H2S release at 150 uM measured after 90 mins by methylene blue based UV-Vis spectrophotometer analysis. The following applies: Homogenate, in the assay text read “rat liver homogenate” for “rat liver microsomes”. In kind it is functional. The method, boiled down: (§1)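 Rat liver homogenized 1/20 w/v in ice-cold 50 mM potassium phosphate pH 7.4, diluted further 1:10; compound 150 μM final (30 mM DMSO stock) in airtight vials at 37 °C, 0–90 min. H2S trapped with zinc acetate, proteins precipitated with TCA, then N,N-dimethyl-p-phenylenediamine/FeCl3; methylene blue A667 after 30 min at 25 °C; Na2S calibration 1–250 μM; compound-free baseline; triplicate.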

The test system of data set [2] is Liver. Description: Induction of H2S release in rat liver microsomes at 150 uM incubated for 90 mins by methylene blue based UV-Vis spectrophotometer analysis. In kind it is functional. The following applies: Homogenate, in the assay text read “rat liver homogenate” for “rat liver microsomes”. The method, boiled down: as §1
(Liver microsomes are vesicles of endoplasmic reticulum, rich in cytochrome P450 enzymes.)

Data set [3] in a line: Toxicity in Sprague-Dawley rat model of complete freund's adjuvant-induced arthritis assessed as effect on behavioral parameters at 30 mg/kg, po measured for 24 hrs by Irwin test. In kind it is organism-based. The following applies: in vivo. The method, boiled down: (§2)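 Single oral 30 mg/kg dose (1% CMC suspension) in CFA-arthritic Sprague Dawley rats; animals observed 24 h. Irwin screen in individual transparent cage scoring 26 autonomic, behavioral and neurological parameters; some signs recorded as present/absent, skin colour qualitatively, others semiquantitatively on observer scales (0 to +4, −4 to 0, or −4 to +4).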

Another data set concerns the target Carbonic anhydrase 1 (Homo sapiens, UniProt P00915). In words: Inhibition of recombinant human CA1 pre-incubated for 15 mins by phenol red dye based stopped flow CO2 hydration assay.
Data set [4] deals with Rattus norvegicus. Description: Antinociceptive activity against complete freund's adjuvant-induced arthritic Sprague-Dawley rat model assessed as reduction in mechanical hyperalgesia induced hypersensitivity administered orally as single dose starting from day 14 post CFA injection and measured upto 75 mins by Paw pressure test. The class given is functional, organism-based. The following applies: dose 1-30 mg/kg, route po, DDE = dose-dependent effect.

Another data set deals with Carbonic anhydrase 2 (Homo sapiens, UniProt P00918). In words: Inhibition of recombinant human CA2 pre-incubated for 15 mins by phenol red dye based stopped flow CO2 hydration assay.
In data set [5] the test system is Rattus norvegicus. In words: Antinociceptive activity against complete freund's adjuvant-induced arthritic Sprague-Dawley rat model assessed as reduction in spontaneous pain by measuring difference in weight tolerance on contralateral and ipsilateral paw administered orally as single dose starting from day 14 post CFA injection and measured after 30 to 45 mins by Incapacitance test. The class given is functional, organism-based. The following applies: dose 1-30 mg/kg, route po, time lower 30.0 min, time upper […], DDE = dose-dependent effect. The method in brief:
(§3)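 Sprague Dawley rats 200–250 g, CFA 50 μL intra-articular into left tibiotarsal joint on day 0 (saline controls). On day 14, single oral dose in 1% CMC (hybrids 1, 10, 30 mg/kg; single agents 13.23 or 17.71 mg/kg). Incapacitance apparatus, rats on hind paws on 65° inclined plane; Δ weight = contralateral minus ipsilateral load over time; 8 rats, two experimental sets, mean (SEM).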

Data set [6] relates to Liver. Description: Induction of H2S release in rat liver microsomes assessed as half life of H2S release at 150 uM incubated for 90 mins by methylene blue based UV-Vis spectrophotometer analysis. The class given is functional. The following applies: Homogenate, in the assay text read “rat liver homogenate” for “rat liver microsomes”. The method, boiled down: as §1
A short description of data set [7]: Toxicity in Sprague-Dawley rat model of complete freund's adjuvant-induced arthritis assessed as effect on neurological parameters at 30 mg/kg, po measured for 24 hrs by Irwin test. In kind it is organism-based. The following applies: in vivo. The method in brief: as §2
A further data set concerns the target Carbonic anhydrase 9 (Homo sapiens, UniProt Q16790). Description: Inhibition of recombinant human CA9 pre-incubated for 15 mins by phenol red dye based stopped flow CO2 hydration assay.
Data set [8] can be described thus: Toxicity in Sprague-Dawley rat model of complete freund's adjuvant-induced arthritis assessed as effect on autonomical parameters at 30 mg/kg, po measured for 24 hrs by Irwin test. The class given is organism-based. The following applies: in vivo. The method, boiled down: as §2
A further data set addresses Carbonic anhydrase 12 (Homo sapiens, UniProt O43570). In words: Inhibition of recombinant human CA12 pre-incubated for 15 mins by phenol red dye based stopped flow CO2 hydration assay.
The test system of data set [9] is Rattus norvegicus. In words: Antinociceptive activity against complete freund's adjuvant-induced arthritic Sprague-Dawley rat model assessed as reduction in mechanical hyperalgesia induced hypersensitivity at 10 to 30 mg/kg, po administered as single dose starting from day 14 post CFA injection and measured upto 75 mins by Paw pressure test. The class given is functional, organism-based. The following applies: dose 10-30 mg/kg.

For data set [10], the system named is Rattus norvegicus. In words: Antinociceptive activity against complete freund's adjuvant-induced arthritic Sprague-Dawley rat model assessed as increase in weight tolerated on ipsilateral paw at 10 to 30 mg/kg, po administered as single dose starting from day 14 post CFA injection and measured after 15 to 45 mins by Paw pressure test. In kind it is functional, organism-based. The following applies: dose 10-30 mg/kg, time lower 15.0 min, time upper […].

The subject of data set [11] is Rattus norvegicus. Description: Antinociceptive activity against complete freund's adjuvant-induced arthritic Sprague-Dawley rat model assessed as reduction in spontaneous pain by measuring difference in weight tolerance on contralateral and ipsilateral paw at 10 mg/kg, po administered as single dose starting from day 14 post CFA injection and measured upto 75 mins by Incapacitance test. In kind it is functional, organism-based. The method in brief:
as §3

Data set [12] has as its system Liver. Description: Induction of H2S release in rat liver microsomes assessed as Cmax of H2S release at 150 uM measured after 20 mins by methylene blue based UV-Vis spectrophotometer analysis. The following applies: Homogenate, in the assay text read “rat liver homogenate” for “rat liver microsomes”. The class given is functional. The method, boiled down: as §1
Data set [13] concerns Rattus norvegicus. Description: Antinociceptive activity against complete freund's adjuvant-induced arthritic Sprague-Dawley rat model assessed as increase in weight tolerated on ipsilateral paw at 13.23 mg/kg, po administered as single dose starting from day 14 post CFA injection and measured after 15 to 45 mins by Paw pressure test. The class given is functional, organism-based. The following applies: time lower 15.0 min, time upper […].

The subject of data set [14] is Rattus norvegicus. In words: Antinociceptive activity against complete freund's adjuvant-induced arthritic Sprague-Dawley rat model assessed as reduction in spontaneous pain by measuring difference in weight tolerance on contralateral and ipsilateral paw at 13.23 mg/kg, po administered as single dose starting from day 14 post CFA injection and measured after 15 to 30 mins by Incapacitance test. The class given is functional, organism-based. The following applies: time 15-30 min. The method in brief:
as §3

Sequence of Carbonic anhydrase 12 (O43570 whole entry): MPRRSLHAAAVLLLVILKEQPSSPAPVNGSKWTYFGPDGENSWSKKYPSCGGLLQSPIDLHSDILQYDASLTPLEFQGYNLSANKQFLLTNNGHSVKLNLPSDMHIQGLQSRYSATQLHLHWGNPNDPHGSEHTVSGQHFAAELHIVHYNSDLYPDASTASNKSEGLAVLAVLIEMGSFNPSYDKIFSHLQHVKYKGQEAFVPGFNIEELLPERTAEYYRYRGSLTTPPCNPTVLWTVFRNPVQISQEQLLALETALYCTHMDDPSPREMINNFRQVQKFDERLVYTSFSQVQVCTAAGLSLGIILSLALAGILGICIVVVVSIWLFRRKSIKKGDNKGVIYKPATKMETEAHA
Sequence of Carbonic anhydrase 1 (P00915 whole entry): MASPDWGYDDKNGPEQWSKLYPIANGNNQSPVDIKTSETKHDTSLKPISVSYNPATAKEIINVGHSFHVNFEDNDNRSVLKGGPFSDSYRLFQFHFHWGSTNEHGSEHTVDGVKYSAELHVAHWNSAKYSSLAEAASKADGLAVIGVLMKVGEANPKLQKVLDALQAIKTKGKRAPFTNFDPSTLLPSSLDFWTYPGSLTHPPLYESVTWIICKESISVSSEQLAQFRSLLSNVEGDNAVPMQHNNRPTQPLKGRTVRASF

Regarding `COc1cc([N+](=O)[O-])ccc1CN(CCc1ccc(S(N)(=O)=O)cc1)C(=O)c1ccc(-c2cssc2=S)cc1`, the inhibition constant Ki on Carbonic anhydrase 4 is 4090 nM; at Carbonic anhydrase 1, 6700 nM; at Carbonic anhydrase 2 it was 2950 nM; at Carbonic anhydrase 9, 4.1 nM; at Carbonic anhydrase 12, 7.7 nM. For the same compound, the Cmax with Liver [1] is 7.9 µM. Moreover, in the data set on Liver [2], the outcome was Active. The Activity result in data set [3] was “Non-Toxic”; in the data set with Rattus norvegicus [4], “Dde”; in the data set with Rattus norvegicus [5], “Dde”; in data set [7] it was “Non-Toxic”; in data set [8], “Non-Toxic”. In the data set on Liver [6], the T1/2 amounted to 4.3 min.
As for `NS(=O)(=O)c1ccc(CCN(Cc2csc3ccccc23)C(=O)c2ccc(-c3cssc3=S)cc2)cc1`, the Ki was 48 nM at Carbonic anhydrase 4; over 10000 nM on Carbonic anhydrase 1; 2480 nM on Carbonic anhydrase 2; 2.4 nM at Carbonic anhydrase 9; 8 nM on Carbonic anhydrase 12. Also, the Cmax in the data set on Liver [1] stood at 7.9 µM. The result in the data set with Liver [2], in the data set with Rattus norvegicus [9] and in the data set on Rattus norvegicus [10] was Active. Moreover, the Activity entry was “Non-Toxic” in [3], “Dde” in the data set with Rattus norvegicus [5], “Non-Toxic” in data set [7] and “Non-Toxic” in data set [8]. The T1/2 with Liver [6] was 4.3 min.
Take `CSc1ccc(CN(CCc2ccc(S(N)(=O)=O)cc2)C(=O)c2ccc(-c3cssc3=S)cc2)cc1`: the Ki was determined as 404 nM on Carbonic anhydrase 4; 7210 nM at Carbonic anhydrase 1; 9650 nM at Carbonic anhydrase 2; 46.2 nM on Carbonic anhydrase 9; 8.4 nM on Carbonic anhydrase 12. The Cmax with Liver [1] was found to be 7.9 µM. Moreover, the outcome with Liver [2], in the data set on Rattus norvegicus [9] and in the data set with Rattus norvegicus [10] was Active. The Activity result is “Non-Toxic” in data set [3], “Dde” in the data set with Rattus norvegicus [5], “Non-Toxic” in data set [7] and “Non-Toxic” in data set [8]. For the same compound, in the data set with Liver [6], the T1/2 came to 4.3 min.
As to `N#Cc1ccc(CN(CCc2ccc(S(N)(=O)=O)cc2)C(=O)c2ccc(-c3cssc3=S)cc2)cc1`, the Ki on Carbonic anhydrase 4 is 46.2 nM; at Carbonic anhydrase 1, over 10000 nM; at Carbonic anhydrase 2, 4830 nM; on Carbonic anhydrase 9, 40.3 nM; on Carbonic anhydrase 12, 8.8 nM.
Consider `COc1ccc(CN(CCc2ccc(S(N)(=O)=O)cc2)C(=O)c2ccc(-c3cssc3=S)cc2)cc1OC`, for which the inhibition constant Ki on Carbonic anhydrase 4 was found to be 293 nM; on Carbonic anhydrase 2, 218 nM; on Carbonic anhydrase 9, 18.6 nM; on Carbonic anhydrase 12 it was 8.9 nM.
Consider `N#CCCN(CCc1ccc(S(N)(=O)=O)cc1)C(=O)c1ccc(-c2cssc2=S)cc1`, for which the Ki came out at 523 nM at Carbonic anhydrase 4; 429 nM on Carbonic anhydrase 1; 60.4 nM on Carbonic anhydrase 2; 28.7 nM on Carbonic anhydrase 9; 9.1 nM at Carbonic anhydrase 12.
The corresponding values for `NS(=O)(=O)c1ccc(CCN(Cc2ccc([N+](=O)[O-])cc2)C(=O)c2ccc(-c3cssc3=S)cc2)cc1` are over 10000 nM, 7450 nM, 919 nM, 36.6 nM and 32.9 nM.
As to `NS(=O)(=O)c1ccc(CCN(Cc2ccccc2)C(=O)c2ccc(-c3cssc3=S)cc2)cc1`, the Ki on Carbonic anhydrase 4 was determined as 4340 nM; at Carbonic anhydrase 2, 480 nM; at Carbonic anhydrase 9, 43 nM; on Carbonic anhydrase 12, 9.7 nM.
On to `NS(=O)(=O)c1ccc(CCNCc2cccc3ccccc23)cc1`, for which the Ki on Carbonic anhydrase 9 is 45.3 nM.
For the compound `NS(=O)(=O)c1ccc(CCN(Cc2cccc3ccccc23)C(=O)c2ccc(-c3cssc3=S)cc2)cc1`, the Ki on Carbonic anhydrase 4 was 244 nM; at Carbonic anhydrase 1, over 10000 nM; at Carbonic anhydrase 2, 4460 nM; on Carbonic anhydrase 9, 15.6 nM; at Carbonic anhydrase 12 it was 7 nM. Further, the Cmax in the data set on Liver [1] came out at 7.9 µM. For the same compound, the result in the data set with Liver [2], in the data set with Rattus norvegicus [11], in the data set on Rattus norvegicus [9] and with Rattus norvegicus [10] was Active. For the same compound, the Activity result in data set [3], in data set [7] and in [8] was “Non-Toxic” throughout. Moreover, the T1/2 in the data set with Liver [6] was 4.3 min.
In the case of `NS(=O)(=O)c1ccc(CCN(Cc2ccc(Cl)cc2)C(=O)c2ccc(-c3cssc3=S)cc2)cc1`, the Ki on Carbonic anhydrase 4 was found to be 430 nM; at Carbonic anhydrase 1 it was 5510 nM; at Carbonic anhydrase 2, 2970 nM; on Carbonic anhydrase 9, 24 nM; on Carbonic anhydrase 12, 9.8 nM.
Regarding `NS(=O)(=O)c1ccc(CCN(Cc2ccc(F)cc2)C(=O)c2ccc(-c3cssc3=S)cc2)cc1`, the Ki on Carbonic anhydrase 4 was over 10000 nM; at Carbonic anhydrase 1 it was 5320 nM; on Carbonic anhydrase 2, 600 nM; at Carbonic anhydrase 9 it was 46.3 nM; at Carbonic anhydrase 12 it was 65.3 nM.
On the same counts, the results for `CN(C)c1ccc(CN(CCc2ccc(S(N)(=O)=O)cc2)C(=O)c2ccc(-c3cssc3=S)cc2)cc1` are 3410 nM, 4260 nM, 995 nM, 22.7 nM and 9.5 nM.
On the same counts, the results for `NS(=O)(=O)c1ccc(CCN(CCc2ccccc2)C(=O)c2ccc(-c3cssc3=S)cc2)cc1` are 243 nM, 4390 nM, 661 nM, 126 nM and 9.6 nM.
Take `O=C(O)c1ccc(-c2cssc2=S)cc1`: the result in the data set with Liver [2], with Rattus norvegicus [13] and in the data set with Rattus norvegicus [14] was Active. In the data set with Liver [6], the T1/2 was 3.1 min. For the same compound, the Cmax with Liver [12] is 12.1 µM.
In the case of `NS(=O)(=O)c1ccc(CCN(Cc2ccc(Br)cc2)C(=O)c2ccc(-c3cssc3=S)cc2)cc1`, the Ki on Carbonic anhydrase 4 was found to be 1040 nM; at Carbonic anhydrase 1 it was 7700 nM; at Carbonic anhydrase 2, 3660 nM; on Carbonic anhydrase 9, 19.1 nM; on Carbonic anhydrase 12 it was 12.9 nM.
Consider `COc1ccc(CN(CCc2ccc(S(N)(=O)=O)cc2)C(=O)c2ccc(-c3cssc3=S)cc2)cc1`, for which the Ki at Carbonic anhydrase 4 came to 1590 nM; on Carbonic anhydrase 1, 2210 nM; on Carbonic anhydrase 2, 589 nM; on Carbonic anhydrase 9, 50.3 nM; on Carbonic anhydrase 12, 76.4 nM.

As usually defined, the Ki is the equilibrium dissociation constant of an inhibitor or competing ligand from its target.
